# Test results from the M2OR odorant receptor database.
# Tests used:
# OR2M3 (Homo sapiens) = molecular target: T1, OR2M3 (Homo sapiens) (UniProt Q8NG83); conditions: stereoisomer not certain
# T1 sequence (whole entry): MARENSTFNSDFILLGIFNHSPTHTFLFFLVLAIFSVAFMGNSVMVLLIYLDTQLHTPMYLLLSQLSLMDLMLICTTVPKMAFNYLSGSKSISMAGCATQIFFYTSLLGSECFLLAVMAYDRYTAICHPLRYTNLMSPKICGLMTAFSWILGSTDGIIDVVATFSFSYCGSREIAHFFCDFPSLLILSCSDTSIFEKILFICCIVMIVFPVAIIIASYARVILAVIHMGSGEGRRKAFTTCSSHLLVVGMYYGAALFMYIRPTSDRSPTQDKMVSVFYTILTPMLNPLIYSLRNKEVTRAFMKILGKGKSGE
# Summary of the method: (§1)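 Each entry records the cell line, G-protein, co-transfected protein and tags used. Methods varied with the source, often transient luciferase assays in mammalian cell lines. A receptor–molecule pair is called responsive (active) if the original authors judged its signal statistically different from baseline and non-responsive (inactive) otherwise.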
# OR2L13 (Homo sapiens) = molecular target: T2, OR2L13 (Homo sapiens) (UniProt Q8N349); conditions: stereoisomer not certain
# T2 sequence (whole entry): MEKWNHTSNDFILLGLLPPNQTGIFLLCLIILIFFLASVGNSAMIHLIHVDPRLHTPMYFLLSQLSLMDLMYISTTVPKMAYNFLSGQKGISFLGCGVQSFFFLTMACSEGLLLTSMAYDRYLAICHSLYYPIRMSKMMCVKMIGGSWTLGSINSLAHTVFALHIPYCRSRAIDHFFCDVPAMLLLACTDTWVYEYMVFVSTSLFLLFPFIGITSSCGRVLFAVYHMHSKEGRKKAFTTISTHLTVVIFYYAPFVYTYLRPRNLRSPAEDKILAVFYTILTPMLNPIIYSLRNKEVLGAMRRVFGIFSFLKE
# Summary of the method: as §1
SMILES,odorant receptor agonist call (OR2M3 (Homo sapiens)),odorant receptor agonist call (OR2L13 (Homo sapiens))
CCC(C)COC(C)=O (stereo unspecified),inactive,
O=c1ccc2ccccc2o1,inactive,inactive
CC(=O)C(C)O (stereo unspecified),inactive,
CC(C)=CCCC(C)=CCO,inactive,inactive
